Experimental data from ChEMBL document CHEMBL5661979, “Pharmacological inhibition of BMK1 suppresses tumor growth through promyelocytic leukemia protein” (Cancer Cell, 2010).
Active and inactive are the calls of the source. The rule behind the calls is not given here.

Legend:
[1] = biological target: Interleukin-1 receptor-associated kinase 1 (Homo sapiens, UniProt P51617); test: Inhibition of IRAK1 in human HeLa cells lysate pre incubated for 15 mins followed by ATP acyl phosphate probe addition and measured after 10 mins by LC-MS/MS analysis; type: subcellular
[2] = biological target: Dual specificity mitogen-activated protein kinase kinase 1 (Homo sapiens, UniProt Q02750); test: Inhibition of MAP2K1 in human HeLa cells lysate pre incubated for 15 mins followed by ATP acyl phosphate probe addition and measured after 10 mins by LC-MS/MS analysis; type: subcellular
[3] = Inhibition of SRC/FYN/YES in human HeLa cells lysate pre incubated for 15 mins followed by ATP acyl phosphate probe addition and measured after 10 mins by LC-MS/MS analysis; type: subcellular
[4] = biological target: Calcium/calmodulin-dependent protein kinase type II subunit delta (Homo sapiens, UniProt Q13557); test: Inhibition of CAMK2d in human HeLa cells lysate pre incubated for 15 mins followed by ADP acyl phosphate probe addition and measured after 10 mins by LC-MS/MS analysis; type: subcellular
Summary of the method: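 KiNativ-type profiling in HeLa lysate (5 mg/mL total protein). Lysate preincubated 15 min with inhibitor at 50, 10, 2, 0.8 or 0 μM, then ATP or ADP acylphosphate probe added (5 μM final) for 10 min. Reaction stopped with urea and analysed by targeted MS, using up to four fragment ions per kinase peptide-probe conjugate. % inhibition calculated against untreated lysate. Duplicate reactions.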

[5] = biological target: T1, Serine/threonine-protein kinase tousled-like 1 (Homo sapiens) (UniProt Q9UKI8); test: Inhibition of TLK1 in human HeLa cells lysate at 2 uM pre incubated for 15 mins followed by ADP acyl phosphate probe addition and measured after 10 mins by LC-MS/MS analysis relative to control; type: subcellular; details: time 25.0 min
T1 sequence (whole entry): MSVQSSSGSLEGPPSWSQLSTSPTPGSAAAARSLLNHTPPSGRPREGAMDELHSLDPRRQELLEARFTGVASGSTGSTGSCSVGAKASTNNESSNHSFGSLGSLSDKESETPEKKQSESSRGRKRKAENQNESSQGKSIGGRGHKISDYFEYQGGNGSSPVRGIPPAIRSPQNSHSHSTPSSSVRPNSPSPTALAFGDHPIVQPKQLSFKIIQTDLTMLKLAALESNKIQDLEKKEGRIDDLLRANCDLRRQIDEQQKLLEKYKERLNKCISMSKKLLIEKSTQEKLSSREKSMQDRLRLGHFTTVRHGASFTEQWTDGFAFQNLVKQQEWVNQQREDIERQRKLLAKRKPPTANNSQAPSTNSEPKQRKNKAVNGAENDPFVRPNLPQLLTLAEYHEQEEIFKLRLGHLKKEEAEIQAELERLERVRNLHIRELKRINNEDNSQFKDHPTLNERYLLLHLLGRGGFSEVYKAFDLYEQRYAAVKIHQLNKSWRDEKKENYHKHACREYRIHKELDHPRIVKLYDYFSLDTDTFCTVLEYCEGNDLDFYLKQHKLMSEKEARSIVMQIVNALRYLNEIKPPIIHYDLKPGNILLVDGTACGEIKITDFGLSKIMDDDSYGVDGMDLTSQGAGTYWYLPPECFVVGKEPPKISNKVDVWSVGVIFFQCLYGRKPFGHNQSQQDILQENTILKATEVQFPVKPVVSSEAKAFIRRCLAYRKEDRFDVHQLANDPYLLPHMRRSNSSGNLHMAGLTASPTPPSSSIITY

[6] = biological target: Serine/threonine-protein kinase 3/4 (Homo sapiens) (UniProt Q13043+Q13188); test: Inhibition of MST1/2 in human HeLa cells lysate at 2 uM pre incubated for 15 mins followed by ADP acyl phosphate probe addition and measured after 10 mins by LC-MS/MS analysis relative to control; type: subcellular; details: time 25.0 min
[7] = biological target: Serine/threonine-protein kinase LATS2 (Homo sapiens) (UniProt Q9NRM7); test: Inhibition of LATS2 in human HeLa cells lysate at 2 uM pre incubated for 15 mins followed by ADP acyl phosphate probe addition and measured after 10 mins by LC-MS/MS analysis relative to control; type: subcellular; details: time 25.0 min
[8] = biological target: Glycogen synthase kinase-3 beta (Homo sapiens, UniProt P49841); test: Inhibition of GSK3B isoform 2 in human HeLa cells lysate at 50 uM pre incubated for 15 mins followed by ATP acyl phosphate probe addition and measured after 10 mins by LC-MS/MS analysis relative to control; type: subcellular; details: time 25.0 min
[9] = biological target: Tyrosine-protein kinase ABL (Homo sapiens, UniProt P00519+P42684); test: Inhibition of ABL1/2 in human HeLa cells lysate at 10 uM pre incubated for 15 mins followed by ATP acyl phosphate probe addition and measured after 10 mins by LC-MS/MS analysis relative to control; type: subcellular; details: time 25.0 min
Summary of the method: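 HeLa cell lysates (5 mg/mL total protein) were preincubated with inhibitor at 0, 0.8, 2, 10 or 50 μM for 15 min. ATP or ADP acylphosphate probe was then added (5 μM final) for 10 min, and reactions were stopped with urea. Up to four fragment ions per kinase probe-peptide were quantified by targeted MS. % inhibition was taken relative to untreated lysate. Run in duplicate.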

[10] = biological target: Tyrosine-protein kinase CSK (Homo sapiens, UniProt P41240); test: Inhibition of CSK in human HeLa cells lysate at 2 uM pre incubated for 15 mins followed by ATP acyl phosphate probe addition and measured after 10 mins by LC-MS/MS analysis relative to control; type: subcellular; details: time 25.0 min
[11] = biological target: T2, Non-receptor tyrosine-protein kinase TNK1 (Homo sapiens) (UniProt Q13470); test: Inhibition of recombinant TNK1 (unknown origin) expressed in HEK293 cells at 0.08 to 10 uM incubated for 15 mins in presence of 32P-gamma-ATP; type: cell-based; details: dose 0.08-10 µM
T2 sequence (whole entry): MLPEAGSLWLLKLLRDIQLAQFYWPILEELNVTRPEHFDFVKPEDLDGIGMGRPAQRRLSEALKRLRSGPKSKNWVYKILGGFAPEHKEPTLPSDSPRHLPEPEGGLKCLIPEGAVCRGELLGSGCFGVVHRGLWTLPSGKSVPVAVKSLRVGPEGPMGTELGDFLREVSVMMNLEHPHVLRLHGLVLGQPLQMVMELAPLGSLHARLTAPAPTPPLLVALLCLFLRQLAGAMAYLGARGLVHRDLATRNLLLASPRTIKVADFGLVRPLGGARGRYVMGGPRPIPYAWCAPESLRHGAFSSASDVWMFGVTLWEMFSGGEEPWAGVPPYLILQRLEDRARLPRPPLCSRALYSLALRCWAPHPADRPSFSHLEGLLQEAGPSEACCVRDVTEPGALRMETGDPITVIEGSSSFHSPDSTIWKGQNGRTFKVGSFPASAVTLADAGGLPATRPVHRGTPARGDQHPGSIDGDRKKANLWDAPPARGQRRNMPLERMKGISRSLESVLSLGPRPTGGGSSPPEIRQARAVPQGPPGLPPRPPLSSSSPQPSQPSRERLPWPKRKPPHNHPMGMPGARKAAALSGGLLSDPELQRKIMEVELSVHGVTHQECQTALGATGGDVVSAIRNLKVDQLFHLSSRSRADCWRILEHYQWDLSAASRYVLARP

[12] = MRT in Sprague-Dawley rat at 2 mg/kg, po measured up to 8 hrs by LC-MS/MS analysis; type: ADME, organism-based; details: in vivo

Sequence of Interleukin-1 receptor-associated kinase 1 (P51617 whole entry): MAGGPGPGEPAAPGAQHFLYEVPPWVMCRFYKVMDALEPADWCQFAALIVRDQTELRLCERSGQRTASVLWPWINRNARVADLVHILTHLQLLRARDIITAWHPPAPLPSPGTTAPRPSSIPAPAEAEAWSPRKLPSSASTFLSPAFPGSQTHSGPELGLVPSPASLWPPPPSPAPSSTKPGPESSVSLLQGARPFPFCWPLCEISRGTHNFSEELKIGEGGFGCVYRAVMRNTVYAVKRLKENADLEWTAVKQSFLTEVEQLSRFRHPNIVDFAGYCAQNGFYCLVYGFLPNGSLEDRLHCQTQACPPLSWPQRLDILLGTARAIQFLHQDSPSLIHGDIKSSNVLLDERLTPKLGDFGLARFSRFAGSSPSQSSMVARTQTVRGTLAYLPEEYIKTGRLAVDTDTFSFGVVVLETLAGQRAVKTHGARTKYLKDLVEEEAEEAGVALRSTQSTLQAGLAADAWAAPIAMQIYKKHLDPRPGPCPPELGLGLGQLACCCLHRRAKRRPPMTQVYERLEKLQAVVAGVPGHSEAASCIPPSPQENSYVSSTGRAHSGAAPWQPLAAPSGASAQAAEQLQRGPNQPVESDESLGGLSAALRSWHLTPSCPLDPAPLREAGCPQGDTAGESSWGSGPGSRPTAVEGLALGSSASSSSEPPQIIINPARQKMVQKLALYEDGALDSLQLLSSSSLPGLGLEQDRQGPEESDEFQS
Sequence of Serine/threonine-protein kinase 3/4 (Homo sapiens) (Q13043 whole entry, looked up): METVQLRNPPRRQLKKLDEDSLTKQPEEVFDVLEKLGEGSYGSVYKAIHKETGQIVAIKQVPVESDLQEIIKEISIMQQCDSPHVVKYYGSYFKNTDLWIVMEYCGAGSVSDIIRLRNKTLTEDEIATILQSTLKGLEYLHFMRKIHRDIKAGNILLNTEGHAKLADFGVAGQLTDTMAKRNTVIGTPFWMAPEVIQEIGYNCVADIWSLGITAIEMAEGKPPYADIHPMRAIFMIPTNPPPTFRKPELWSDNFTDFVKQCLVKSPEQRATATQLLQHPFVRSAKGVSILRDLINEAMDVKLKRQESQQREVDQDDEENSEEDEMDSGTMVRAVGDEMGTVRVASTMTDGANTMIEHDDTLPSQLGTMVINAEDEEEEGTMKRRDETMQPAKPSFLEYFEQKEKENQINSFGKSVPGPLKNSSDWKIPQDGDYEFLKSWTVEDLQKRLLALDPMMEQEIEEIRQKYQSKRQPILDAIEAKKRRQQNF
Sequence of Serine/threonine-protein kinase 3/4 (Homo sapiens) (Q13188 whole entry, looked up): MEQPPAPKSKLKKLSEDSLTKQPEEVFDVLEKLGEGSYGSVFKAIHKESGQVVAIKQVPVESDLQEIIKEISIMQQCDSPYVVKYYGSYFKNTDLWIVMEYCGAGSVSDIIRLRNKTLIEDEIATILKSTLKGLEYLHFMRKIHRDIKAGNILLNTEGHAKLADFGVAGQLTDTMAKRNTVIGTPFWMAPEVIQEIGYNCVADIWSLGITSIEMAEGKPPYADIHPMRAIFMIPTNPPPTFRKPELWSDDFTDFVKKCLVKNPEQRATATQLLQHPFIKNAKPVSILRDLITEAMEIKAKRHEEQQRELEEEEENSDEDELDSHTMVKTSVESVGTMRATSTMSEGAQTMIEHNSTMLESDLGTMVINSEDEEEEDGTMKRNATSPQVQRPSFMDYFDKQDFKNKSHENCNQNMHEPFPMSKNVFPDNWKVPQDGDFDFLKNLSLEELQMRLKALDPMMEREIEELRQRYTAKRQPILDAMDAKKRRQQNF
Sequence of Dual specificity mitogen-activated protein kinase kinase 1 (Q02750 whole entry): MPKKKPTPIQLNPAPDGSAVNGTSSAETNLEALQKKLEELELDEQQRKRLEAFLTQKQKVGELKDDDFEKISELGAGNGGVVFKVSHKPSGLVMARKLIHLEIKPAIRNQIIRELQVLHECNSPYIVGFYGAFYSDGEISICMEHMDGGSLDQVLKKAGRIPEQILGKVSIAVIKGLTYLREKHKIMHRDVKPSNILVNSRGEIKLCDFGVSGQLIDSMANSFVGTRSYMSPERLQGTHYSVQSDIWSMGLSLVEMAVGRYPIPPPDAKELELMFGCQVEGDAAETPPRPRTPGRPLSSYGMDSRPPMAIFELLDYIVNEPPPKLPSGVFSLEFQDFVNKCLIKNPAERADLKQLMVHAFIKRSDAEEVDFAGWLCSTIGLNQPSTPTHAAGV
Sequence of Serine/threonine-protein kinase LATS2 (Homo sapiens) (Q9NRM7 whole entry, canonical isoform): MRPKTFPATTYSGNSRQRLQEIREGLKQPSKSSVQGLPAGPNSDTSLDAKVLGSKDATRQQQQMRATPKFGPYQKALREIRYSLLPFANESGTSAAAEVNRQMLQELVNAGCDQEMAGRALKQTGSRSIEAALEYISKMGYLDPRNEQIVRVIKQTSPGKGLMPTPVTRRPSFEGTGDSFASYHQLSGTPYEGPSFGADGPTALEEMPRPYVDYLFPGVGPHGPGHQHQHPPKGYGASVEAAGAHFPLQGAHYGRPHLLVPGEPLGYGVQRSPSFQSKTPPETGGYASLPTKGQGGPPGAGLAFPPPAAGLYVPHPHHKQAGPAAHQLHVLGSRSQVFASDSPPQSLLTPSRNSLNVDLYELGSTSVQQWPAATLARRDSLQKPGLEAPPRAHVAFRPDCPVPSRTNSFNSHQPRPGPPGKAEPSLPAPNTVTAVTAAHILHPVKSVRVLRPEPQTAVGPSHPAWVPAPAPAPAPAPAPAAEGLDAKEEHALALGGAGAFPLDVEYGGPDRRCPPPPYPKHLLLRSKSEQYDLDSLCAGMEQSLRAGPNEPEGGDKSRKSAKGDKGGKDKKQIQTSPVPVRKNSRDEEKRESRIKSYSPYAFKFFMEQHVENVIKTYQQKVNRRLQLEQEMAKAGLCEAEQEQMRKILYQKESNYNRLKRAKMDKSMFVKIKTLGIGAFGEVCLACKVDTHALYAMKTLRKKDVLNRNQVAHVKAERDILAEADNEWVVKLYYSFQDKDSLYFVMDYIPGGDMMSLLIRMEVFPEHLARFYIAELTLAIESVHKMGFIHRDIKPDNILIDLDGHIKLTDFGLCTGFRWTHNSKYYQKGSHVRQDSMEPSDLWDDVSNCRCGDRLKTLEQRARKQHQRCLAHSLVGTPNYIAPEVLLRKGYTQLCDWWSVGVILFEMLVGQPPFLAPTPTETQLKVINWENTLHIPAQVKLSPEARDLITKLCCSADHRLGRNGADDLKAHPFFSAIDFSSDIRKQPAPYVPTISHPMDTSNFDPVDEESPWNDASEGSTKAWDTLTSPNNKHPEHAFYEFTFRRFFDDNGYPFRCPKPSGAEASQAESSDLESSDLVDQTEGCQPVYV
Sequence of Glycogen synthase kinase-3 beta (P49841 whole entry, looked up, canonical isoform): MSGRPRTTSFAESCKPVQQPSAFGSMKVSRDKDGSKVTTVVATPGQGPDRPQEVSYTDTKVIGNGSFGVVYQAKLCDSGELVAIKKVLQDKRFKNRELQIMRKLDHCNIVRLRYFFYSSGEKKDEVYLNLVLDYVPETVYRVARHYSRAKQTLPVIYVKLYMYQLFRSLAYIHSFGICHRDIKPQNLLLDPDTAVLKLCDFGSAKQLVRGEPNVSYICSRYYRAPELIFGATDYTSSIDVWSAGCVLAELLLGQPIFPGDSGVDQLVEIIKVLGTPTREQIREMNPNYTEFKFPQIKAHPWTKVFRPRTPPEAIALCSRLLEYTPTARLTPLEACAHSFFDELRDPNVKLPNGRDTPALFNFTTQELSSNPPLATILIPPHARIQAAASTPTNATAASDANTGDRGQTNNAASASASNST
Sequence of Calcium/calmodulin-dependent protein kinase type II subunit delta (Q13557 whole entry, the tested form may be a part): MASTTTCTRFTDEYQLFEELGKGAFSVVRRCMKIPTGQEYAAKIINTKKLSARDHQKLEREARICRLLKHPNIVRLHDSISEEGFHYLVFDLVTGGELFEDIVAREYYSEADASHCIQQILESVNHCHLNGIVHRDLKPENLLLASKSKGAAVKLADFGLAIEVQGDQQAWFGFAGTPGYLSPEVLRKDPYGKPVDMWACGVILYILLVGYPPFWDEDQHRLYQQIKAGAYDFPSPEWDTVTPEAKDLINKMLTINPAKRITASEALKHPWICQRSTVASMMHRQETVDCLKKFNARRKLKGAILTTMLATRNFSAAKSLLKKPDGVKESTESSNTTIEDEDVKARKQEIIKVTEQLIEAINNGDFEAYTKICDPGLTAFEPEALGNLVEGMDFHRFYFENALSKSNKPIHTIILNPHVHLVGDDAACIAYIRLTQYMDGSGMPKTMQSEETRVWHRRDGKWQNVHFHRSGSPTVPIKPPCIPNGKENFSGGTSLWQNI
Sequence of Tyrosine-protein kinase CSK (P41240 2-450 limits assumed): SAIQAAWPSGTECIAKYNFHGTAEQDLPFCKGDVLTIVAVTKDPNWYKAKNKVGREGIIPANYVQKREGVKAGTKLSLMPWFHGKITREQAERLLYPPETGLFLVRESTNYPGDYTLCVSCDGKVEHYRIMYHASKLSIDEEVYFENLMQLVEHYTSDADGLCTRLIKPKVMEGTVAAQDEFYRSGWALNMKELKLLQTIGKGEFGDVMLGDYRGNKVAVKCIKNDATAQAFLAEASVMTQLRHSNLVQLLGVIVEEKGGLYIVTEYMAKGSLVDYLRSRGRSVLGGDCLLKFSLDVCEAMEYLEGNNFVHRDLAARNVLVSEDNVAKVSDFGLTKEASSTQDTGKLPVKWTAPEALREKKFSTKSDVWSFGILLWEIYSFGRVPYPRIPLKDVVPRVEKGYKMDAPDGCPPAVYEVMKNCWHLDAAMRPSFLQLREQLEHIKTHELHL

SMILES: CCOc1cc(N2CCC(O)CC2)ccc1Nc1ncc2c(n1)N(C)c1ccccc1C(=O)N2C
- IC50 [1]: > 50 µM
- IC50 [2]: > 50 µM
- IC50 [3]: > 50 µM
- IC50 [4]: > 50 µM
- inhibition [5]: 7.3%
- inhibition [6]: -1.2%
- inhibition [7]: -4%
- inhibition [8]: 22.3%
- inhibition [9]: 1.7%
- inhibition [10]: -4.4%
- inhibition [11]: Active
- MRT [12]: 4.8 h
